According to ChEMBL document CHEMBL1131041 (J Med Chem, 1998):

Experiments:
[1] = organism: Cavia porcellus; experiment: Binding affinity of compound was measured on electrically stimulated guinea pig ileal longitudinal muscle myenteric plexus (GPI) preparation using PL017 as standard antagonist; type: functional; conditions: Muscle tissue
Outline: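 Electrically stimulated guinea pig ileum longitudinal muscle–myenteric plexus (male Hartley, 250–500 g) in oxygenated Krebs at 37 °C, 1 g tension; 0.1 Hz, 0.4-ms pulses. Tissue preincubated 30 min with 1 μM compound, washed 30 min, then cumulative PL-017 curve repeated. Ke = [antagonist]/(IC50 ratio − 1); n ≥ 3.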

[2] = organism: Mus musculus; experiment: (§1) Partial agonist activity expressed as inhibition of contraction of mouse vas deferens (MVD) smooth muscle at 1 uM conc.; type: functional, Muscle tissue
Outline: (§2)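 Agonist action on electrically driven tissues at 37 °C: GPI (1 g tension, 0.4-ms pulses) and Mg-free MVD (0.5 g, 2-ms pulses), 0.1 Hz. Percent inhibition of contraction height read 10 min after 1 μM compound; for stronger agonists, IC50 from concentration–response curves (2–4 tissues, nonlinear least squares). Selectivity = GPI IC50/MVD IC50.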

[3] = target: Delta-type opioid receptor (Mus musculus) (UniProt P32300); experiment: Displacement of DPDPE from Opioid receptor delta 1 of mouse vas deferens (MVD)smooth muscle
Outline: (§3)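 Mouse vas deferens (male ICR, 25–40 g) in Mg-free oxygenated Krebs at 37 °C, 0.5 g tension; transmural 0.1 Hz, 2-ms pulses, supramaximal voltage. Control DPDPE curve first; then 1 μM compound 30 min, 30 min wash, cumulative DPDPE curve (3-min steps) repeated. IC50 ratio = shifted/control IC50; Ke = [antagonist]/(ratio − 1); n ≥ 3.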

[4] = target: T1, Kappa-type opioid receptor (Cavia porcellus, UniProt P41144); experiment: Displacement of [125I]OXY from Opioid receptor kappa 2b of guinea pig brain membranes (pretreated with BIT(mu) and FIT(delta) and in the presence of (-)U50,488)
Outline: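 Guinea pig brain membranes depleted of μ/δ sites by BIT and FIT, labelled with 0.01 nM [125I]IOXY in presence of 5 μM (−)U50,488. Incubation 4–6 h at 4 °C in 50 mM Tris-HCl pH 7.4 with 10 mM NaCl, protease inhibitors and 1 μg/mL captopril.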

[5] = target: T1, Kappa-type opioid receptor; experiment: Displacement of [3H]U-69593 from Opioid receptor kappa 1 of guinea pig brain membranes (pretreated with BIT and FIT to block mu and delta sites)
Outline: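 Guinea pig brain membranes pretreated with BIT and FIT, labelled with [3H]U69,593. Incubation 4–6 h at 25 °C in 50 mM Tris-HCl pH 7.4 with protease inhibitors and 1 μg/mL captopril. Nonspecific binding with 1 μM U69,593. 8–10 concentrations, twice.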

[6] = target: T2, Delta-type opioid receptor (Rattus norvegicus, UniProt P33533); experiment: Displacement of [3H]DADLE from morphine-insensitive Opioid receptor delta 1 (presence of 50 nM morphine) of rat brain membranes; type: cell membranes, Membrane
Outline: (§4)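 Rat brain membranes pretreated with (+)-trans-[…], labelled with 2.0 nM [3H]DADLE, plus 50 nM morphine (δcx-2) or 300 nM DELT-II (δcx-1). Incubation 4–6 h at 25 °C in 10 mM Tris-HCl pH 7.4 with 100 mM NaCl, 3 mM MnCl2, 2 μM GTP, 5 mM 2-mercaptoethanol and protease inhibitors. 8–10 concentrations, twice.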

[7] = target: T2, Delta-type opioid receptor; experiment: Displacement of [3H]DADLE from morphine-sensitive Opioid receptor delta 1 (presence of 300 nM DELT-II) of rat brain membranes; type: cell membranes, Membrane; outline: as §4
[8] = target: T2, Delta-type opioid receptor; experiment: Displacement of [3H]DADLE from Opioid receptor delta 1 of rat brain membranes (DAMGO quenching mu receptor); type: cell membranes, Membrane
Outline: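 Rat brain membranes labelled with [3H]DADLE. Incubation 3–4 h at 25 °C in 10 mM Tris-HCl pH 7.4 with 100 mM choline chloride, 3 mM MnCl2, 100 nM DAMGO (μ block) and protease inhibitors. Levallorphan 20 μM for nonspecific binding. 8–10 concentrations, duplicate runs.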

[9] = organism: Cavia porcellus; experiment: (§5) Partial agonist activity expressed as inhibition of contraction of guinea pig ileal longitudinal muscle myenteric plexus (GPI) at 1 uM conc.; type: functional, Muscle tissue; outline: as §2
[10] = target: Mu-type opioid receptor (Mus musculus) (UniProt P42866); experiment: Compound was tested for antagonist activity against Opioid receptor mu 1 on electrically stimulated guinea pig ileal longitudinal muscle myenteric plexus (GPI) using PL017 as antagonist ligand. IC50 ratio = IC50(agonist)/IC50 (control); type: functional; conditions: Cavia porcellus; target entry is the homologue from another species
Outline: (§6)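 Guinea pig ileum longitudinal muscle–myenteric plexus (male Hartley, 250–500 g) in oxygenated Krebs at 37 °C, 1 g tension; 0.1 Hz, 0.4-ms pulses, supramaximal voltage. Control PL-017 curve first; 1 μM compound 30 min, 30 min wash, cumulative PL-017 curve repeated. IC50 ratio = antagonized/unantagonized IC50; n ≥ 3.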

[11] = target: Mu-type opioid receptor (Rattus norvegicus, UniProt P33535); experiment: Displacement of [3H]DAMGO from Opioid receptor mu 1 of rat brain membranes; type: cell membranes, Membrane
Outline: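 Rat brain membranes labelled with [3H]DAMGO. Incubation 4 h at 25 °C in 50 mM Tris-HCl pH 7.4 with protease inhibitor cocktail. Nonspecific binding defined with 20 μM levallorphan. 8–10 test concentrations, run twice; IC50 and slope factor derived.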

[12] = Relative affinity for guinea pig kappa1 and rat delta receptors
[13] = target: Opioid receptors; mu & delta (Rattus norvegicus) (UniProt P33533+P33535); experiment: Relative affinity for mu and delta receptors in rat brain membranes; type: cell membranes
[14] = Selectivity for mu receptor of guinea pig Ileum (GPI) and delta receptor of delta opioid receptor of mouse vas deferens (MVD) smooth muscle preparation; type: tissue-based
[15] = target: Delta-type opioid receptor (Mus musculus) (UniProt P32300)
[16] = target: Delta-type opioid receptor (Mus musculus) (UniProt P32300); experiment: Displacement of DPDPE from Opioid receptor delta 1 of mouse vas deferens (MVD) smooth muscle; outline: as §3
[17] = organism: Cavia porcellus; experiment: as §5; type: functional, organism-based; conditions: Muscle tissue; outline: as §2
[18] = organism: Mus musculus; experiment: as §1; type: functional, organism-based; conditions: Muscle tissue; outline: as §2
[19] = target: Opioid receptors; mu & delta (Homo sapiens) (UniProt P41143+P35372); experiment: IC50 selectivity for mu receptor of guinea pig Ileum (GPI) and delta receptor of delta opioid receptor of mouse vas deferens (MVD) smooth muscle preparation; type: tissue-based; outline: as §2
[20] = target: Mu-type opioid receptor (Mus musculus) (UniProt P42866); experiment: Compound was tested for antagonist activity against dOpioid receptor mu 1 on electrically stimulated guinea pig ileal longitudinal muscle myenteric plexus (GPI) using PL017as standard antagonist; e denotes 'the agonist effects precluded the determination of antagonist effects'; type: functional; conditions: Cavia porcellus; filed as agonist; target entry is the homologue from another species; outline: as §6
[21] = target: Delta-type opioid receptor (Mus musculus) (UniProt P32300); experiment: Compound was tested for antagonist activity against Opioid receptor delta 1 on mouse vas deferens (MVD) smooth muscle preparation using DPDPE as antagonist ligand; e denotes the agonist effects precluded the determination of antagonist effects; type: functional; conditions: filed as agonist; outline: as §3
[22] = organism: Mus musculus; conditions: Muscle tissue

Opioid receptors; mu & delta (Rattus norvegicus), sequence (P33533 whole entry, looked up): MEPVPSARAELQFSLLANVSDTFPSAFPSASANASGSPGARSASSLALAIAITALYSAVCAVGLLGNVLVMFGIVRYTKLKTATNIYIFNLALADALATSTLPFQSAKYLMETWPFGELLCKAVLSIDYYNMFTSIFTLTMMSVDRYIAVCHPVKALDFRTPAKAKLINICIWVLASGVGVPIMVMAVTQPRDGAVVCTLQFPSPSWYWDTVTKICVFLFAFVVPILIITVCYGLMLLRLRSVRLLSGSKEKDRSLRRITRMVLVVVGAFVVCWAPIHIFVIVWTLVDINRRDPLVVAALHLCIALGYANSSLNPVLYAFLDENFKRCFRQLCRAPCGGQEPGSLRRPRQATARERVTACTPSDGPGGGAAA
Opioid receptors; mu & delta (Rattus norvegicus), sequence (P33535 whole entry, looked up): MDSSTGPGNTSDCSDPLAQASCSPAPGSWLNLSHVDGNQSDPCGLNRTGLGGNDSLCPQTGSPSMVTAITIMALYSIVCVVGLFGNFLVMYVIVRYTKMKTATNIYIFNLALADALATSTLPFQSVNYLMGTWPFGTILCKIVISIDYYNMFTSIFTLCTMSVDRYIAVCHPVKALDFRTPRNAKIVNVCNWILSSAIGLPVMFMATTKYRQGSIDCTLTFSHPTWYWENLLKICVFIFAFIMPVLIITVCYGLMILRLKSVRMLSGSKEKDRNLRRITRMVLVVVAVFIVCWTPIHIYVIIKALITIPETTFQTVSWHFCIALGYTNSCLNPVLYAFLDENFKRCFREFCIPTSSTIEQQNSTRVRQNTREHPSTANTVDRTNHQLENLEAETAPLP
T2 sequence (P33533 whole entry): as the sequence (P33533 whole entry, looked up) above
T1 sequence (P41144 whole entry): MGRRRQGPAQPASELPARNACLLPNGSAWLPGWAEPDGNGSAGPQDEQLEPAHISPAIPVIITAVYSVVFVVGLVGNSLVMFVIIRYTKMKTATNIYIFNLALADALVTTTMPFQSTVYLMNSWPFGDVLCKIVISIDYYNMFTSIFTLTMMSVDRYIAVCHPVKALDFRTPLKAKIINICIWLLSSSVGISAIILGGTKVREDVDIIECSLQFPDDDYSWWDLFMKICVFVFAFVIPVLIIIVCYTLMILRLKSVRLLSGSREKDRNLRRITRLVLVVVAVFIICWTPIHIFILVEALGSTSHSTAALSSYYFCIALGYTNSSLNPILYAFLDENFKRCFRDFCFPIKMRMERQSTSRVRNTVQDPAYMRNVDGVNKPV
Mu-type opioid receptor (Mus musculus), sequence (P42866 whole entry): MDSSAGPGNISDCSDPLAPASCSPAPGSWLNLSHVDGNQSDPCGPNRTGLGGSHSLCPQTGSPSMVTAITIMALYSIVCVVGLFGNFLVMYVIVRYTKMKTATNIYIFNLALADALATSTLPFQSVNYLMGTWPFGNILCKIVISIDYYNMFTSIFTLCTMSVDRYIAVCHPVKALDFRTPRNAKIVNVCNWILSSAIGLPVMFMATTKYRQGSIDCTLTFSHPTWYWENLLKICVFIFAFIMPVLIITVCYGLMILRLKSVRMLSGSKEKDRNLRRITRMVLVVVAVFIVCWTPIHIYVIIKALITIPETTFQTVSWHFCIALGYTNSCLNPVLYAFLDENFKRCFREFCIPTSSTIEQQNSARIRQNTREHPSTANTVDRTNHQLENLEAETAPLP
Opioid receptors; mu & delta (Homo sapiens), sequence (P35372 whole entry, looked up): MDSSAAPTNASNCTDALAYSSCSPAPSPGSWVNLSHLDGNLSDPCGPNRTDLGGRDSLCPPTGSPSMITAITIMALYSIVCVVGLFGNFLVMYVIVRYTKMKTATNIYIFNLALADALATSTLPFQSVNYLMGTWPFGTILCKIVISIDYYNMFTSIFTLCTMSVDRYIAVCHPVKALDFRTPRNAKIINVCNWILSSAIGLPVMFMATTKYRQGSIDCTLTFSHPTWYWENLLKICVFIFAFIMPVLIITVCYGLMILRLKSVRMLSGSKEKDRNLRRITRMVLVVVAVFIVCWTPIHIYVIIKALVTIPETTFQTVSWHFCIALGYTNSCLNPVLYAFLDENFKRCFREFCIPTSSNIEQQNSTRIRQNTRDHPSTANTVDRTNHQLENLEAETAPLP
Opioid receptors; mu & delta (Homo sapiens), sequence (P41143 whole entry, looked up): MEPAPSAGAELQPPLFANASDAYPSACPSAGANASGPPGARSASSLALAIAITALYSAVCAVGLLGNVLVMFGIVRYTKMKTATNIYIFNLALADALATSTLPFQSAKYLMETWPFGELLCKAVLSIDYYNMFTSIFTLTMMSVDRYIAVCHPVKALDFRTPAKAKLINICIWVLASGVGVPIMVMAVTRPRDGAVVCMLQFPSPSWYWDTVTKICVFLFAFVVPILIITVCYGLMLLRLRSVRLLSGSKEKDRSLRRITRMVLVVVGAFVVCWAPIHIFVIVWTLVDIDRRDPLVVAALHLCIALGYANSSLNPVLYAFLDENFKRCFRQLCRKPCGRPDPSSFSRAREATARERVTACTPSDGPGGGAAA
Mu-type opioid receptor, sequence (P33535 whole entry): as the sequence (P33535 whole entry, looked up) above
Delta-type opioid receptor (Mus musculus), sequence (P32300 whole entry): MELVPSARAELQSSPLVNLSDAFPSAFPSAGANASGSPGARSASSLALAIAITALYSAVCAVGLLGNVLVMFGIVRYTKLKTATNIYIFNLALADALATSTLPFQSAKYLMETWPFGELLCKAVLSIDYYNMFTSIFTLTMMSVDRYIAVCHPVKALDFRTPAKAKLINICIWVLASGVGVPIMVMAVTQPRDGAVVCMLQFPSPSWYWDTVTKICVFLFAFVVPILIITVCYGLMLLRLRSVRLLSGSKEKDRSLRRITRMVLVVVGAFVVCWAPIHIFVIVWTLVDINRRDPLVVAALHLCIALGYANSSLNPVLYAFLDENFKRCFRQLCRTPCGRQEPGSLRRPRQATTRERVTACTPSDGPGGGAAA

SMILES	Ke [1]	Max response [2]	Ke [3]	Ki [4]	Ki [5]	Ki [6]	Ki [7]	Ki [8]	Max response [9]	Ratio [10]	Ki [11]	Selectivity ratio [12]	Selectivity ratio [13]	Selectivity ratio [14]	Ratio [16]	other results
Oc1ccc2c3c1O[C@H]1c4[nH]c5ccccc5c4C[C@@]4(O)[C@@H](C2)N(CC2CC2)CC[C@]314 [NALTRINDOLE]	43 nM	16%	0.49 nM	19.9 nM	34.1 nM	0.24 nM	12.3 nM	0.29 nM	18%	–	–	–	–	–	–	–
Oc1ccc2c3c1OC1c4[nH]c5c(-c6ccccc6)cccc5c4C[C@@]4(O)[C@@H](C2)N(CC2CC2)CC[C@]314 (stereo partly drawn)	310 nM	35%	–	89.9 nM	312 nM	0.46 nM	51.4 nM	2.1 nM	37%	4.2	124 nM	149	59	172	–	Ke [15]: 1.8 nM
Oc1ccc2c3c1OC1c4[nH]c5cccc(Oc6ccccc6)c5c4C[C@@]4(O)[C@@H](C2)N(CC2CC2)CC[C@]314 (stereo partly drawn)	590 nM	27%	17 nM	353 nM	1310 nM	114 nM	395 nM	67.9 nM	28%	2.7	1430 nM	19	21	35	–	–
Oc1ccc2c3c1OC1c4[nH]c5ccc(-c6ccccc6)cc5c4C[C@@]4(O)[C@@H](C2)N(CC2CC2)CC[C@]314 (stereo partly drawn)	110 nM	25%	9.4 nM	186 nM	354 nM	24.7 nM	121 nM	15.8 nM	0%	–	165 nM	22	10	12	110	–
Oc1ccc2c3c1OC1c4[nH]c5cccc(OCc6ccccc6)c5c4C[C@@]4(O)[C@@H](C2)N(CC2CC2)CC[C@]314 (stereo partly drawn)	–	70%	–	109 nM	539 nM	17.2 nM	74.1 nM	14.8 nM	86%	–	360 nM	36	24	–	–	–
Oc1ccc2c3c1OC1c4[nH]c5ccc(OCc6ccccc6)cc5c4C[C@@]4(O)[C@@H](C2)N(CC2CC2)CC[C@]314 (stereo partly drawn)	560 nM	35%	4.8 nM	85.8 nM	82.1 nM	1.7 nM	14.9 nM	4.4 nM	24%	2.8	81 nM	19	18	117	210	–
Oc1ccc2c3c1OC1c4[nH]c5c(Oc6ccccc6)cccc5c4C[C@@]4(O)[C@@H](C2)N(CC2CC2)CC[C@]314 (stereo partly drawn)	–	–	0.25 nM	56.8 nM	33.6 nM	0.61 nM	18.7 nM	0.71 nM	–	–	34.2 nM	47	48	–	4000	IC50 [17]: 450 nM; IC50 [18]: 4100 nM; Selectivity ratio [19]: 0.11
Oc1ccc2c3c1OC1c4[nH]c5ccc(/C=C/c6ccccn6)cc5c4C[C@@]4(O)[C@@H](C2)N(CC2CC2)CC[C@]314 (stereo partly drawn)	–	–	–	21.4 nM	20.1 nM	4 nM	17.4 nM	3.7 nM	–	–	76 nM	5	21	–	–	IC50 [17]: 2600 nM; IC50 [18]: 220 nM; Ratio [20]: Agonist; Ratio [21]: Agonist; Selectivity ratio [19]: 12
Oc1ccc2c3c1OC1c4[nH]c5cccc(-c6ccccc6)c5c4C[C@@]4(O)[C@@H](C2)N(CC2CC2)CC[C@]314 (stereo partly drawn)	710 nM	22%	66 nM	435 nM	2970 nM	127 nM	284 nM	52.4 nM	0%	2.4	1510 nM	57	29	11	16	–
Oc1ccc2c3c1OC1c4[nH]c5c(OCc6ccccc6)cccc5c4C[C@@]4(O)[C@@H](C2)N(CC2CC2)CC[C@]314 (stereo partly drawn)	–	–	1.7 nM	112 nM	258 nM	2.5 nM	73.3 nM	3.1 nM	–	–	159 nM	83	51	–	610	IC50 [17]: 1700 nM; IC50 [18]: 9500 nM; Selectivity ratio [19]: 0.18
Oc1ccc2c3c1OC1c4[nH]c5cc(-c6ccccc6)ccc5c4C[C@@]4(O)[C@@H](C2)N(CC2CC2)CC[C@]314 (stereo partly drawn)	–	36%	21 nM	660 nM	632 nM	14.2 nM	299 nM	18 nM	2%	–	1280 nM	35	71	–	49	–
Oc1ccc2c3c1OC1c4[nH]c5cc(OCc6ccccc6)ccc5c4C[C@@]4(O)[C@@H](C2)N(CC2CC2)CC[C@]314 (stereo partly drawn)	–	25%	–	461 nM	470 nM	6.3 nM	201 nM	6.7 nM	0%	–	676 nM	70	101	–	260	Ke [22]: 3.9 nM
Oc1ccc2c3c1OC1c4[nH]c5ccc(Oc6ccccc6)cc5c4C[C@@]4(O)[C@@H](C2)N(CC2CC2)CC[C@]314 (stereo partly drawn)	770 nM	11%	11 nM	199 nM	75.2 nM	4.9 nM	204 nM	17.9 nM	8%	–	292 nM	4	16	70	93	–
